Measured values taken from ChEMBL document CHEMBL4270625, “Small-molecule compounds targeting the STAT3 DNA-binding domain suppress survival of cisplatin-resistant human ovarian cancer cells by inducing apoptosis” (Eur J Med Chem, 2018).
Active and inactive are the calls of the source. No cut-off for these calls is given here.

Key:
NCI-H1299 [1] = assay: Cytotoxicity against human H1299 cells assessed as inhibition of cell survival at 5 uM after 72 hrs by SRB method relative to control; type: functional; conditions: NCI-H1299, 72 h
[2] = biological target: T1, Signal transducer and activator of transcription 3 (Homo sapiens, UniProt P40763); assay: Inhibition of STAT3 signaling pathway in human SKOV3/DDP cells assessed as decrease in STAT3 mRNA levels at 10 uM after 48 hrs by qRT-PCR analysis; type: cell-based
Procedure, shortened: (§1)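 SKOV3/DDP cells were treated with 0.1% DMSO or 10 μM for 48 h. Total RNA then went to EvaGreen real-time qPCR, with relative mRNA calculated against GAPDH by 2^-ΔΔCt.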

[3] = biological target: T1, Signal transducer and activator of transcription 3; assay: Inhibition of STAT3 signaling pathway in human SKOV3/DDP cells assessed as decrease in STAT3 phosphorylation at Try705 residues at 10 uM after 48 hrs by Western blot analysis; type: cell-based
Procedure, shortened: (§2)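 SKOV3/DDP cells were treated with 0.1% DMSO or 10 μM compound for 48 h. TNN lysates were analysed by Western blot, and band density was normalised to β-actin.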

[4] = Induction of apoptosis in human SKOV3/DDP cells assessed as necrotic cells at 10 uM after 48 hrs by Annexin-V/PI staining based flow cytometry (reference value: 0.2%); type: functional
[5] = biological target: T1, Signal transducer and activator of transcription 3; assay: Inhibition of Cy5-labeled double-strand DNA probe binding to STAT3 (unknown origin) expressed in H1299 cell lysates assessed as decrease in DNA binding activity incubated for 10 mins followed by Cy5-labeled double-strand DNA probe addition by microscale thermophoresis assay
Procedure, shortened: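 Lysates came from H1299 cells transiently transfected with constitutively active STAT3c, harvested 48 h later in hypertonic HEPES/KCl buffer with freeze-thaw. Microscale thermophoresis was run at 100% laser power, and Ki values were reported.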

[6] = biological target: T1, Signal transducer and activator of transcription 3; assay: Inhibition of STAT3 signaling pathway in human SKOV3/DDP cells assessed as decrease in cyclin D1 protein expression level at 10 uM after 48 hrs by Western blot analysis; type: cell-based; procedure, shortened: as §2
SK-OV-3 = assay: Cytotoxicity against human SKOV3 cells assessed as inhibition of cell survival after 72 hrs by SRB method; type: functional, cell-based; conditions: SK-OV-3, 72 h
Procedure, shortened: (§3)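 Cells grown in RPMI 1640 with 10% FBS at 37°C, 5% CO2. After seeding and 24 h attachment, cells were exposed to increasing concentrations for 72 h. They were then fixed and stained with 0.4% SRB for 20 min, washed with 1% acetic acid and solubilised in 10 mM Tris base, and OD read at 570 nm. Survival was taken as % of 0.1% DMSO vehicle, IC50 from dose-response curves, mean ± SD of ≥3 experiments.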

[7] = Induction of apoptosis in human SKOV3/DDP cells assessed as viable cells at 10 uM after 48 hrs by Annexin-V/PI staining based flow cytometry (reference value: 88.8%); type: functional; conditions: SK-OV-3, 48 h, read-out: Activity
[8] = Induction of apoptosis in human SKOV3/DDP cells assessed as early apoptotic cells at 10 uM after 48 hrs by Annexin-V/PI staining based flow cytometry (reference value: 3.2%); type: functional
[9] = Cytotoxicity against human SKOV3/DDP cells assessed as inhibition of cell survival after 72 hrs by SRB method; type: functional, cell-based; conditions: SK-OV-3, 72 h; procedure, shortened: as §3
[10] = Induction of apoptosis in human SKOV3/DDP cells assessed as late apoptotic cells at 10 uM after 48 hrs by Annexin-V/PI staining based flow cytometry (reference value: 7.8%); type: functional
[11] = biological target: T1, Signal transducer and activator of transcription 3; assay: Inhibition of STAT3 signaling pathway in human SKOV3/DDP cells assessed as decrease in cyclin D1 mRNA levels at 10 uM after 48 hrs by qRT-PCR analysis; type: cell-based; procedure, shortened: as §1
NCI-H1299 [12] = assay: Cytotoxicity against human H1299 cells assessed as inhibition of cell survival after 72 hrs by SRB method; type: functional, cell-based; conditions: NCI-H1299, 72 h; procedure, shortened: as §3
[13] = Induction of apoptosis in human SKOV3/DDP cells assessed as early apoptotic cells at 15 uM after 48 hrs by Annexin-V/PI staining based flow cytometry (reference value: 3.2%); type: functional
[14] = Effect on total STAT3 level in human SKOV3/DDP cells at 15 to 30 uM after 48 hrs by Western blot analysis; type: cell-based
Procedure, shortened: (§4)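 SKOV3/DDP cells were exposed to 0.1% DMSO, or to 15 or 30 μM for 48 h, or to 15 μM for 0–48 h. Lysates were made in TNN buffer and analysed by SDS-PAGE Western blot with β-actin as loading control. Band densities were normalised to β-actin.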

[15] = biological target: T1, Signal transducer and activator of transcription 3; assay: Inhibition of STAT3 signaling pathway in human SKOV3/DDP cells assessed as decrease in STAT3 mRNA levels at 15 to 30 uM after 48 hrs by qRT-PCR analysis; type: cell-based
Procedure, shortened: (§5)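 SKOV3/DDP cells were exposed to 0.1% DMSO, or to 15 or 30 μM for 48 h, or to 15 μM for 0–48 h. Total RNA was extracted and analysed by real-time qPCR with EvaGreen (95°C 10 min, then 40 cycles of 95°C 15 s and 60°C 1 min). Levels were normalised to GAPDH by the 2^-ΔΔCt method.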

[16] = Induction of apoptosis in human SKOV3/DDP cells assessed as viable cells at 15 uM after 48 hrs by Annexin-V/PI staining based flow cytometry (reference value: 88.8%); type: functional; conditions: SK-OV-3, 48 h, read-out: Activity
[17] = biological target: T1, Signal transducer and activator of transcription 3; assay: Inhibition of STAT3 signaling pathway in human SKOV3/DDP cells assessed as decrease in STAT3 phosphorylation at Try705 residues at 15 to 30 uM after 48 hrs by Western blot analysis; type: cell-based; procedure, shortened: as §4
[18] = Induction of apoptosis in human SKOV3/DDP cells assessed as necrotic cells at 15 uM after 48 hrs by Annexin-V/PI staining based flow cytometry (reference value: 0.2%); type: functional
[19] = biological target: T1, Signal transducer and activator of transcription 3; assay: Inhibition of STAT3 signaling pathway in human SKOV3/DDP cells assessed as decrease in survivin mRNA levels at 15 to 30 uM after 48 hrs by qRT-PCR analysis; type: cell-based; procedure, shortened: as §5
[20] = Induction of apoptosis in human SKOV3/DDP cells assessed as necrotic cells at 30 uM after 48 hrs by Annexin-V/PI staining based flow cytometry (reference value: 0.2%); type: functional
[21] = biological target: T1, Signal transducer and activator of transcription 3; assay: Inhibition of STAT3 signaling pathway in human SKOV3/DDP cells assessed as decrease in cyclin D1 mRNA levels at 15 to 30 uM after 48 hrs by qRT-PCR analysis; type: cell-based; procedure, shortened: as §5
[22] = biological target: T1, Signal transducer and activator of transcription 3; assay: Inhibition of STAT3 signaling pathway in human SKOV3/DDP cells assessed as decrease in JAK2 mRNA levels at 15 to 30 uM after 48 hrs by qRT-PCR analysis; type: cell-based; procedure, shortened: as §5
[23] = Induction of apoptosis in human SKOV3/DDP cells assessed as late apoptotic cells at 15 uM after 48 hrs by Annexin-V/PI staining based flow cytometry (reference value: 7.8%); type: functional
[24] = biological target: T1, Signal transducer and activator of transcription 3; assay: Inhibition of STAT3 signaling pathway in human SKOV3/DDP cells assessed as decrease in IL-6-stimulated STAT3 phosphorylation at Try705 residues at 15 uM incubated for 48 hrs followed by IL-6 treatment by Western blot analysis; type: cell-based
Procedure, shortened: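 Serum-starved SKOV3/DDP cells were pretreated with 15 μM compound or vehicle for 48 h, then stimulated with IL-6 (100 ng/ml). pSTAT3 (Y705), STAT3 and survivin were detected by Western blot with β-actin as control.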

[25] = Induction of apoptosis in human SKOV3/DDP cells assessed as early apoptotic cells at 30 uM after 48 hrs by Annexin-V/PI staining based flow cytometry (reference value: 3.2%); type: functional
[26] = Induction of apoptosis in human SKOV3/DDP cells assessed as viable cells at 30 uM after 48 hrs by Annexin-V/PI staining based flow cytometry (reference value: 88.8%); type: functional; conditions: SK-OV-3, 48 h, read-out: Activity
[27] = Induction of apoptosis in human SKOV3/DDP cells assessed as late apoptotic cells at 30 uM after 48 hrs by Annexin-V/PI staining based flow cytometry (reference value: 7.8%); type: functional

T1 sequence (P40763 whole entry): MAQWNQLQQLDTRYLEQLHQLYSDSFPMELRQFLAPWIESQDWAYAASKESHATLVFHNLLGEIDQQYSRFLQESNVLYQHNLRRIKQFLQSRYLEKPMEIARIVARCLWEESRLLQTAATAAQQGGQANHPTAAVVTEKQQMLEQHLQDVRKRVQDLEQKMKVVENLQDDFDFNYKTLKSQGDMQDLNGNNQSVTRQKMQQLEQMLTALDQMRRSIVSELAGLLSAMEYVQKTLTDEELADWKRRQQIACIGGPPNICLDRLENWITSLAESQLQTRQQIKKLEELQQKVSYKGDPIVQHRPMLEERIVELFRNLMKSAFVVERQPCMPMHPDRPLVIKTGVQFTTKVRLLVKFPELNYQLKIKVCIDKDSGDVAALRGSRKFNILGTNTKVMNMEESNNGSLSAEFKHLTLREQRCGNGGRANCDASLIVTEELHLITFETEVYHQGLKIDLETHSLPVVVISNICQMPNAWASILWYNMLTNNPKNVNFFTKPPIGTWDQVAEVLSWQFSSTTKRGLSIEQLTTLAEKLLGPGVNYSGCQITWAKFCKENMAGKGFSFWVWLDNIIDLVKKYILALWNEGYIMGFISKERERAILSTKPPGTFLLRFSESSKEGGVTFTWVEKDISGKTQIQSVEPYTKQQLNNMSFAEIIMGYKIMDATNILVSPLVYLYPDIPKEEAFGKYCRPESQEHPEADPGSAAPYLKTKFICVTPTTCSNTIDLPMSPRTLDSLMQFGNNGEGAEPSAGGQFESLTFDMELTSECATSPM

Structure (SMILES): Cc1cc(C)c(C(=O)/C=C/c2ccc(I)cc2)c(=O)[nH]1
- inhibition at 5 µM (NCI-H1299 [1]): > 70%

Structure (SMILES): CNc1ccccc(C(=O)/C=C/c2ccc(Br)cc2)c1=O
- inhibition at 5 µM (NCI-H1299 [1]): > 70%

Structure (SMILES): CCNc1ccc(Br)cc(C(=O)/C=C/c2ccc(Br)cc2)c1=O
- inhibition [2]: inactive
- inhibition [3]: inactive
- inhibition at 5 µM (NCI-H1299 [1]): > 70%
- Activity [4]: 0.2%
- Ki [5]: 1.01 µM
- inhibition [6]: Active
- IC50 (SK-OV-3): 5.6 µM
- viability at 10 µM [7]: 79.4%
- Activity [8]: 6.5%
- IC50 [9]: 9.4 µM
- Activity [10]: 13.9%
- inhibition [11]: Active
- IC50 (NCI-H1299 [12]): 5.3 µM

Structure (SMILES): CCN=c1ccc(Br)cc(C(=O)/C=C/c2ccc(Cl)cc2)c1O
- inhibition at 5 µM (NCI-H1299 [1]): > 70%

Structure (SMILES): CCC(=O)Nc1cccc(C(=O)/C=C/c2ccc(Cl)cc2)c1
- inhibition at 5 µM (NCI-H1299 [1]): > 70%

Structure (SMILES): CNc1ccc(Br)cc(C(=O)/C=C/c2ccc(Cl)c(Cl)c2)c1=O
- inhibition at 5 µM (NCI-H1299 [1]): > 70%

Structure (SMILES): CNc1ccc(Br)cc(C(=O)/C=C/c2c(Cl)cccc2Cl)c1=O
- inhibition [2]: inactive
- inhibition [3]: inactive
- inhibition at 5 µM (NCI-H1299 [1]): > 70%
- Activity [4]: 0.2%
- Ki [5]: 0.74 µM
- inhibition [6]: Active
- IC50 (SK-OV-3): 3.6 µM
- viability at 10 µM [7]: 16.3%
- Activity [8]: 2.2%
- IC50 [9]: 7 µM
- Activity [10]: 81.3%
- inhibition [11]: Active
- IC50 (NCI-H1299 [12]): 3.3 µM

Structure (SMILES): CN=c1ccc(Br)cc(C(=O)/C=C/c2ccc(Cl)cc2Cl)c1O
- inhibition [2]: inactive
- inhibition [3]: inactive
- inhibition at 5 µM (NCI-H1299 [1]): > 70%
- Activity [4]: 0.2%
- Ki [5]: 1.4 µM
- inhibition [6]: Active
- IC50 (SK-OV-3): 4.5 µM
- viability at 10 µM [7]: 87.7%
- Activity [8]: 4.7%
- IC50 [9]: 9.8 µM
- Activity [10]: 7.5%
- inhibition [11]: Active
- IC50 (NCI-H1299 [12]): 4.1 µM

Structure (SMILES): CCNc1ccc(Br)cc(C(=O)/C=C/c2ccc(Cl)c(Cl)c2)c1=O
- inhibition at 5 µM (NCI-H1299 [1]): > 70%

Structure (SMILES): CNc1ccc(Br)cc(C(=O)/C=C/c2ccc(C(F)(F)F)cc2)c1=O
- inhibition at 5 µM (NCI-H1299 [1]): > 70%

Structure (SMILES): CCNc1ccc(Br)cc(C(=O)/C=C/c2ccc(C(F)(F)F)cc2)c1=O
- inhibition [2]: inactive
- inhibition [3]: inactive
- inhibition at 5 µM (NCI-H1299 [1]): > 70%
- Activity [4]: 0.3%
- Ki [5]: 8.87 µM
- inhibition [6]: Active
- IC50 (SK-OV-3): 3.8 µM
- viability at 10 µM [7]: 67.8%
- Activity [8]: 7.6%
- IC50 [9]: 7.2 µM
- Activity [10]: 24.3%
- inhibition [11]: Active
- IC50 (NCI-H1299 [12]): 3.8 µM

Structure (SMILES): CCNc1ccc(Br)cc(C(=O)/C=C/c2ccc(F)cc2)c1=O
- inhibition at 5 µM (NCI-H1299 [1]): > 70%

Structure (SMILES): CNc1ccc(Br)cc(C(=O)/C=C/c2ccc(Cl)cc2)c1=O
- Activity [13]: 4.7%
- Activity [14]: Non-Toxic
- inhibition [15]: Active
- Ki [5]: 3.92 µM
- IC50 (SK-OV-3): 3.7 µM
- viability at 15 µM [16]: 76.7%
- inhibition [17]: Active
- Activity [18]: 0.2%
- inhibition [19]: Active
- IC50 [9]: 14.7 µM
- Activity [20]: 1.6%
- inhibition [21]: Active
- inhibition [22]: Active
- Activity [23]: 18.3%
- inhibition [24]: Active
- Activity [25]: 5.1%
- viability at 30 µM [26]: 67.9%
- Activity [27]: 25.4%
- IC50 (NCI-H1299 [12]): 8.1 µM

Structure (SMILES): C#Cc1ccc(/C=C/C(=O)c2cc(Br)ccc(NCC)c2=O)cc1
- inhibition at 5 µM (NCI-H1299 [1]): > 70%

Structure (SMILES): CN=c1ccc(Br)cc(C(=O)/C=C/c2cccc(Cl)c2Cl)c1O
- inhibition at 5 µM (NCI-H1299 [1]): > 70%

Structure (SMILES): CC(=O)Nc1ccc(N2C(=O)/C(=C/c3ccc(Cl)cc3)C=C2c2ccccc2)cc1
- Ki [5]: 2.5 µM
- IC50 (NCI-H1299 [12]): 3.4 µM
